Assay results as given in ChEMBL document CHEMBL3102806, “1,2,4-Triazole/oxime hybrids as new strategy for nitric oxide donors: Synthesis, anti-inflammatory, ulceroginicity and antiproliferative activities” (Eur J Med Chem, 2014).

Experiments:
[1] = Growth inhibition of human RXF393 cells assessed as cell growth at 10^-5 M after 48 hrs by sulforhodamine B assay relative to control; format: functional; settings: RXF 393, 48 h, read-out: Activity
Outline: (§1)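 NCI primary screen, one-dose format across about 60 human tumour cell lines. Single addition at 10^-5 M with 48 h incubation; SRB protein-binding dye end point read spectrophotometrically. Reported as percent growth of treated cells versus untreated controls.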

SNB-75 = test: Growth inhibition of human SNB75 cells assessed as cell growth at 10^-5 M after 48 hrs by sulforhodamine B assay relative to control; format: functional; settings: SNB-75, 48 h, read-out: Activity
Outline: (§2)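 NCI primary screen across about 60 human tumour cell lines. Single dose of 10^-5 M, cultures incubated 48 h, end point by sulforhodamine B protein staining read spectrophotometrically. Results are given as percent growth of treated cells relative to untreated control cells.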

NCI-H460 = test: Growth inhibition of human NCI-H460 cells assessed as cell growth at 10^-5 M after 48 hrs by sulforhodamine B assay relative to control; format: functional; settings: NCI-H460, 48 h, read-out: Activity; outline: as §1
HOP-62 = test: Growth inhibition of human HOP62 cells assessed as cell growth at 10^-5 M after 48 hrs by sulforhodamine B assay relative to control; format: functional; settings: HOP-62, 48 h, read-out: Activity
Outline: (§3)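 NCI ~60 human tumour cell line screen. Single concentration of 10^-5 M added to cultures for 48 h. End point by sulforhodamine B protein staining read spectrophotometrically. Percent growth relative to untreated control cells.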

BT-549 = test: Growth inhibition of human BT549 cells assessed as cell growth at 10^-5 M after 48 hrs by sulforhodamine B assay relative to control; format: functional; settings: BT-549, 48 h, read-out: Activity; outline: as §3
COLO 205 = test: Growth inhibition of human COLO205 cells assessed as cell growth at 10^-5 M after 48 hrs by sulforhodamine B assay relative to control; format: functional; settings: COLO 205, 48 h, read-out: Activity; outline: as §3
[2] = Induction of nitric oxide release in phosphate buffer at 10^-4 M at pH 7.4 after 2 hrs by Griess colorimetric method in presence of N-acetylcysteine; format: physicochemical; settings: pH 7.4, 2 h, 100 µM
Outline: (§4)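 Final drug concentration 10^-4 M, added from DMF into 1:1 50 mM phosphate buffer (pH 7.4)/MeOH containing 5 × 10^-4 M N-acetylcysteine, at 37 °C. Nitrite read with Griess reagent after 10 min at room temperature, absorbance at 546 nm. Calibration with sodium nitrite standards (10–80 nmol/ml). Reported as mol NO per mol, n = 4 reaction mixtures.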

MCF7 = test: Growth inhibition of human MCF7 cells assessed as cell growth at 10^-5 M after 48 hrs by sulforhodamine B assay relative to control; format: functional; settings: MCF7, 48 h, read-out: Activity; outline: as §1
MDA-MB-435 = test: Growth inhibition of human MDA-MB-435 cells assessed as cell growth at 10^-5 M after 48 hrs by sulforhodamine B assay relative to control; format: functional; settings: MDA-MB-435, 48 h, read-out: Activity; outline: as §1
TK-10 = test: Growth inhibition of human TK10 cells assessed as cell growth at 10^-5 M after 48 hrs by sulforhodamine B assay relative to control; format: functional; settings: TK-10, 48 h, read-out: Activity; outline: as §2
[3] = Growth inhibition of human OVCAR5 cells assessed as cell growth at 10^-5 M after 48 hrs by sulforhodamine B assay relative to control; format: functional; settings: OVCAR-5, 48 h, read-out: Activity; outline: as §1
[4] = Growth inhibition of human HOP92 cells assessed as cell growth at 10^-5 M after 48 hrs by sulforhodamine B assay relative to control; format: functional; settings: HOP-92, 48 h, read-out: Activity; outline: as §3
CAKI-1 = test: Growth inhibition of human CAKI-1 cells assessed as cell growth at 10^-5 M after 48 hrs by sulforhodamine B assay relative to control; format: functional; settings: CAKI-1, 48 h, read-out: Activity; outline: as §3
SR [5] = test: Growth inhibition of human SR cells assessed as cell growth at 10^-5 M after 48 hrs by sulforhodamine B assay relative to control; format: functional; settings: read-out: Activity; outline: as §2
[6] = Induction of nitric oxide release in phosphate buffer at 10^-4 M at pH 7.4 after 6 hrs by Griess colorimetric method in presence of N-acetylcysteine; format: physicochemical; settings: pH 7.4, 6 h, 100 µM; outline: as §4
[7] = Induction of nitric oxide release in phosphate buffer at 10^-4 M at pH 7.4 after 4 hrs by Griess colorimetric method in presence of N-acetylcysteine; format: physicochemical; settings: pH 7.4, 4 h, 100 µM; outline: as §4
A549 = test: Growth inhibition of human A549/ATCC cells assessed as cell growth at 10^-5 M after 48 hrs by sulforhodamine B assay relative to control; format: functional; settings: A549, 48 h, read-out: Activity; outline: as §3
DU-145 = test: Growth inhibition of human DU145 cells assessed as cell growth at 10^-5 M after 48 hrs by sulforhodamine B assay relative to control; format: functional; settings: DU-145, 48 h, read-out: Activity; outline: as §3
UACC-62 = test: Growth inhibition of human UACC62 cells assessed as cell growth at 10^-5 M after 48 hrs by sulforhodamine B assay relative to control; format: functional; settings: UACC-62, 48 h, read-out: Activity; outline: as §2
ACHN = test: Growth inhibition of human ACHN cells assessed as cell growth at 10^-5 M after 48 hrs by sulforhodamine B assay relative to control; format: functional; settings: read-out: Activity; outline: as §3
[8] = Growth inhibition of human UO31 cells assessed as cell growth at 10^-5 M after 48 hrs by sulforhodamine B assay relative to control; format: functional; settings: UO-31, 48 h, read-out: Activity; outline: as §2
[9] = Growth inhibition of human NCI-ADR-RES cells assessed as cell growth at 10^-5 M after 48 hrs by sulforhodamine B assay relative to control; format: functional; settings: read-out: Activity; outline: as §1
SF-268 = test: Growth inhibition of human SF268 cells assessed as cell growth at 10^-5 M after 48 hrs by sulforhodamine B assay relative to control; format: functional; settings: SF-268, 48 h, read-out: Activity; outline: as §1
SR [10] = test: Growth inhibition of human SR cells after 48 hrs by sulforhodamine B assay; format: functional
Outline: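 NCI 60-cell-line panel, five-dose run at 10-fold dilutions from 10^-4 to 10^-8 M, 48 h continuous exposure. Viability by SRB protein stain. Percent growth is taken from time-zero, untreated-control and treated absorbances. GI50 is the concentration giving a 50% lower net protein increase than in control cells. TGI is taken at Ti = Tz, LC50 at a 50% loss of initial protein.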

MDA-MB-468 = test: Growth inhibition of human MDA-MB-468 cells after 48 hrs by sulforhodamine B assay; format: functional; settings: MDA-MB-468, 48 h
Outline: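 NCI 60-cell-line panel (nine tumour subpanels), five-dose format: 10-fold dilutions from 10^-4 to 10^-8 M, 48 h continuous exposure, SRB protein stain. Percent growth at each level is derived from time-zero, untreated control and treated absorbances. GI50 is the concentration where [(Ti−Tz)/(C−Tz)]×100 = 50. Values outside the tested range are reported as above or below the limit.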

[11] = read-out: LC50 (the source's name)

SMILES	growth at 10 µM [1]	growth at 10 µM (SNB-75)	growth at 10 µM (NCI-H460)	growth at 10 µM (HOP-62)	growth at 10 µM (BT-549)	growth at 10 µM (COLO 205)	Activity [2]	growth at 10 µM (MCF7)	growth at 10 µM (MDA-MB-435)	growth at 10 µM (TK-10)	growth at 10 µM [3]	growth at 10 µM [4]	growth at 10 µM (CAKI-1)	growth at 10 µM (SR [5])	Activity [6]	Activity [7]	growth at 10 µM (A549)	growth at 10 µM (DU-145)	growth at 10 µM (UACC-62)	growth at 10 µM (ACHN)	other results
C/C(=N\O)c1ccc(NC(=O)CSc2nnc(-c3ccccc3)n2-c2ccccc2)cc1	72.5%	59.2%	-34.7%	64.7%	75.3%	91.1%	0.15 mol/mol	62.5%	118%	73.7%	84.7%	30.1%	99.9%	106%	0.16 mol/mol	0.23 mol/mol	81.9%	67.9%	76.7%	85.7%	growth at 10 µM [8]: 90.6%; growth at 10 µM [9]: 39.3%; growth at 10 µM (SF-268): 92.2%
COc1ccc(-c2nnc(SCC(=O)Nc3ccc(/C(C)=N/O)cc3)n2-c2ccccc2)cc1OC	32.4%	-16.5%	102%	-26.4%	65.2%	99.1%	0.2 mol/mol	69.2%	104%	41.1%	97%	-8.56%	87.4%	95.4%	0.31 mol/mol	0.39 mol/mol	70.7%	88.3%	82.8%	75.5%	GI50 (SR [10]): > 100 µM; TGI (SR [10]): > 100 µM; CC50 (SR [10]; [11]): > 100 µM; GI50 (MDA-MB-468): 16.4 µM; TGI (MDA-MB-468): > 100 µM; CC50 (MDA-MB-468; [11]): > 100 µM; growth at 10 µM [8]: 104%; growth at 10 µM [9]: 90.6%; growth at 10 µM (SF-268): 30.6%
